Activity calls are given as the source filed them. The calls are words filed in the database; no cut-off is given here.
What was measured:
[1] = biological target: T1, RAC-alpha serine/threonine-protein kinase (Homo sapiens, UniProt P31749); assay: Inhibition of AKT1 after 10 mins by [gamma33]ATP assay
[2] = biological target: T1, RAC-alpha serine/threonine-protein kinase; assay: Inhibition of human AKT1 in human MDA-MB-468 cells assessed as phosphorylation-mediated nuclear translocation of GFP-tagged FKHRL1 by fluorescence microscopy; assay type: cell-based
Summary of the method: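 MDA-MB-468 cells stably expressing GFP-tagged FKHRL1 were treated with threefold serial dilutions of compound. Nuclear translocation of the fusion protein was scored by fluorescence microscopy. Mean ± SD where n ≥ 3, some values from a single run.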

[3] = Half life in Sprague-Dawley rat at 1 mg/kg, iv; assay type: ADME, organism-based; parameters: dose 1 mg/kg, route intravenous; conditions: in vivo
Summary of the method: (§1)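 Male Sprague-Dawley rats, n = 3, given a single iv dose in 100% DMSO, at 1 mg/kg or 2 mg/kg depending on compound. Clearance, half-life and steady-state volume of distribution were taken from plasma exposure after the iv dose.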

[4] = biological target: T1, RAC-alpha serine/threonine-protein kinase; assay: Inhibition of human AKT1 in human U87MG cells assessed as PRAS40 phosphorylation after 1 hr by ELISA; assay type: cell-based, U-87MG ATCC
Summary of the method: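 U87MG cells in 5% FBS medium were incubated with threefold serial dilutions of inhibitor for 1 h at 37 °C, then lysed. Phospho-PRAS40 (Thr246) was quantified by ELISA and normalized to total PRAS40. Mean ± SD where n ≥ 3.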

[5] = Clearance in Sprague-Dawley rat at 1 mg/kg, iv; assay type: ADME, organism-based; parameters: dose 1 mg/kg, route intravenous; conditions: in vivo; summary of the method: as §1
[6] = Volume of distribution at steady state in Sprague-Dawley rat at 1 mg/kg, iv; assay type: ADME, organism-based; parameters: dose 1 mg/kg, route intravenous; conditions: in vivo, read-out: Vdss; summary of the method: as §1
[7] = Inhibition of PKA
[8] = biological target: Cyclin-dependent kinase 2 (Homo sapiens, UniProt P24941); assay: Inhibition of CDK2
[9] = Selectivity ratio of IC50 for CDK2 to IC50 for AKT1
[10] = Half life in Sprague-Dawley rat at 2 mg/kg, iv; assay type: ADME, organism-based; parameters: dose 2 mg/kg, route intravenous; conditions: in vivo; summary of the method: as §1
[11] = Oral bioavailability in Sprague-Dawley rat at 10 mg/kg; assay type: ADME, organism-based; conditions: in vivo
Summary of the method: (§2)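 Male Sprague-Dawley rats, n = 3, dosed orally at 10 mg/kg in 25% PEG 400/[…]. Cmax was taken from the oral exposure. Bioavailability was derived against the separate iv arm, which was 2 mg/kg in 100% DMSO.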

[12] = Clearance in Sprague-Dawley rat at 2 mg/kg, iv; assay type: ADME, organism-based; parameters: dose 2 mg/kg, route intravenous; conditions: in vivo; summary of the method: as §1
Mus musculus [13] = assay: Inhibition of HGF-stimulated AKT signaling pathway in BALB/c mouse liver assessed as reduction in phosphorylated FKHRL1 level ip dosed 1 hr before HGF challenge and measured after 5 mins by Western blot analysis; assay type: functional, organism-based
[14] = Cmax in Sprague-Dawley rat at 10 mg/kg, po; assay type: ADME, organism-based; parameters: dose 10 mg/kg, route oral; conditions: in vivo; summary of the method: as §2
Mus musculus [15] = assay: Inhibition of HGF-stimulated AKT signaling pathway in BALB/c mouse liver assessed as reduction in phosphorylated FKHRL1 level at 30 mg/kg, ip dosed up to 6 hrs before HGF challenge and measured after 5 mins by Western blot analysis; assay type: functional, organism-based; parameters: dose 30 mg/kg
[16] = biological target: T2, Serine/threonine-protein kinase Sgk1 (Homo sapiens, UniProt O00141); assay: Inhibition of SGK1
T2 sequence (O00141 whole entry): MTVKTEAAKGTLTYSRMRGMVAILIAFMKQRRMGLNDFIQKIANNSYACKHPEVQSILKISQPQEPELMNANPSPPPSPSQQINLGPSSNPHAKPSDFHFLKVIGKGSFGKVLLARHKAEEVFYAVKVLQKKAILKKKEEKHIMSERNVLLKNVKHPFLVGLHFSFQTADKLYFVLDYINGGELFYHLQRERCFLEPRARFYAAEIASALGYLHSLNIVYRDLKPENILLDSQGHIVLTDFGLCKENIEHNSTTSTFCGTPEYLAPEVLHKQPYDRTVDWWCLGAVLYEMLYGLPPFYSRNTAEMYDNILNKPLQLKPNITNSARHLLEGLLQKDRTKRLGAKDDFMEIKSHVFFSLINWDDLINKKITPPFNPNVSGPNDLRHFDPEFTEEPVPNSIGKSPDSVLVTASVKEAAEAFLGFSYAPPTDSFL

[17] = Cytotoxicity against human U87MG cells after 3 days by alamar blue staining; assay type: functional, cell-based, U-87MG ATCC; conditions: U-87 MG, 72 h
Summary of the method: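 U-87 glioblastoma cells seeded at 6000 cells/well and exposed to compound over a concentration series for 3 days. Viability read by alamarBlue staining, run in triplicate, and EC50 derived.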

[18] = Volume of distribution at steady state in Sprague-Dawley rat at 2 mg/kg, iv; assay type: ADME, organism-based; parameters: dose 2 mg/kg, route intravenous; conditions: in vivo, read-out: Vdss; summary of the method: as §1

T1 sequence (P31749 whole entry): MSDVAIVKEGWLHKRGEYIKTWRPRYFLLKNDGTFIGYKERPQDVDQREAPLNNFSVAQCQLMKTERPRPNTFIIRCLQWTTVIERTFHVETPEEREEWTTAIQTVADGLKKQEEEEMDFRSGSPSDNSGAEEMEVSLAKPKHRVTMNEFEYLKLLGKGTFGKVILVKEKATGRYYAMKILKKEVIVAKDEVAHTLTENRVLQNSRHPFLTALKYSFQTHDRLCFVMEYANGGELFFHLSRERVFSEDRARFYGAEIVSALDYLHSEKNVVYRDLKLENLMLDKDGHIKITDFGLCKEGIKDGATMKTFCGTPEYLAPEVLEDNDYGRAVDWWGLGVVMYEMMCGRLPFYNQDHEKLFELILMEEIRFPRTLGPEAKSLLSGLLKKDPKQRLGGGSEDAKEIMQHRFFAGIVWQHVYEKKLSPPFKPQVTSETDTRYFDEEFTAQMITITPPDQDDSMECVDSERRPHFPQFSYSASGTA

| SMILES | IC50 [1] | IC50 [7] | IC50 [8] | also measured |
| --- | --- | --- | --- | --- |
| Cc1n[nH]c2ccc(-c3nnc(NC[C@H](N)Cc4ccccc4)s3)cc12 | > 2200 nM | – | – | – |
| Cc1n[nH]c2ccc(-c3nnc(NC[C@@H](N)Cc4ccc(C(F)(F)F)cc4)s3)cc12 | 5.5 nM | 13 nM | 17 nM | IC50 [2]: 333 nM; half-life [3]: 4.1 h; IC50 [4]: 357 nM; clearance [5]: 46.7 mL/min/kg; Vd [6]: 13.7 L/kg |
| CCc1n[nH]c2ccc(-c3nnc(NC[C@@H](N)Cc4ccccc4)s3)cc12 | 370 nM | – | – | – |
| N[C@H](CNc1nnc(-c2ccc3[nH]ncc3c2)s1)Cc1ccc(Cl)cc1 | 24 nM | 157 nM | 41 nM | – |
| N[C@H](CNc1nnc(-c2ccc3[nH]ncc3c2)s1)Cc1ccc(Cl)cc1Cl | 40 nM | 158 nM | 323 nM | Ratio IC50 [9]: 8 |
| N[C@H](CNc1nnc(-c2ccc3[nH]ncc3c2)s1)Cc1ccc(F)cc1 | 368 nM | 373 nM | 74 nM | – |
| N[C@H](CNc1nnc(-c2ccc3[nH]nc(-c4ccccc4)c3c2)s1)Cc1cccc(C(F)(F)F)c1 | 413 nM | 368 nM | 79 nM | – |
| Cc1n[nH]c2ccc(-c3nnc(NC[C@@H](N)Cc4ccccc4F)s3)cc12 | 198 nM | 215 nM | 104 nM | – |
| Cc1cc2cc(-c3nnc(NC[C@@H](N)Cc4ccc(C(F)(F)F)cc4)s3)ccc2cn1 | 280 nM | 274 nM | 607 nM | – |
| Cc1n[nH]c2ccc(-c3nnc(NC[C@@H](N)Cc4ccc(Cl)cc4Cl)s3)cc12 | 18 nM | 43 nM | 70 nM | – |
| N[C@H](CNc1nnc(-c2ccc3cnccc3c2)s1)Cc1ccc(C(F)(F)F)cc1 | 3 nM | 8 nM | 53 nM | half-life [10]: 3.8 h; Ratio IC50 [9]: 20; bioavailability [11]: 20%; IC50 [2]: 695 nM; clearance [12]: 25 mL/min/kg; IC50 [4]: 247 nM; inhibition (Mus musculus [13]): Dose-dependent effect; Cmax [14]: 430 ng/mL; inhibition (Mus musculus [15]): Active; IC50 [16]: 2200 nM; EC50 [17]: 380 nM; Vd [18]: 3.8 L/kg |
| N[C@H](CNc1nnc(-c2ccc3[nH]nc(C4CC4)c3c2)s1)Cc1ccc(C(F)(F)F)cc1 | 181 nM | 237 nM | 135 nM | – |
| Cc1n[nH]c2ccc(-c3nnc(NC[C@@H](N)Cc4cccc(F)c4)s3)cc12 | 38 nM | 230 nM | – | – |
| N[C@H](CNc1nnc(-c2ccc3[nH]ncc3c2)s1)Cc1ccc(C(F)(F)F)cc1 | 6 nM | 108 nM | 24 nM | Ratio IC50 [9]: 4; IC50 [2]: 154 nM; half-life [3]: 2.5 h; IC50 [4]: 444 nM; clearance [5]: 81.7 mL/min/kg; Vd [6]: 13.3 L/kg |
| Cc1n[nH]c2ccc(-c3nnc(NC[C@@H](N)Cc4cccc(Cl)c4)s3)cc12 | 19 nM | 15 nM | 17 nM | – |
| Cc1n[nH]c2ccc(-c3nnc(NC[C@@H](N)Cc4ccccc4C(F)(F)F)s3)cc12 | 491 nM | 247 nM | 198 nM | – |
| Cc1n[nH]c2ccc(-c3nnc(NC[C@@H](N)Cc4ccccc4Cl)s3)cc12 | 47 nM | 106 nM | 57 nM | – |
| Cc1n[nH]c2ccc(-c3nnc(NC[C@@H](N)Cc4ccccc4)s3)cc12 | 76 nM | 54 nM | 72 nM | – |
| Cc1n[nH]c2ccc(-c3nnc(NC[C@@H](N)Cc4ccc(Cl)cc4)s3)cc12 | 8.9 nM | 11 nM | 72 nM | – |
| Cc1n[nH]c2ccc(-c3nnc(NC[C@@H](N)Cc4cccc(C(F)(F)F)c4)s3)cc12 | 6.1 nM | 6.5 nM | 35 nM | – |
| N[C@H](CNc1nnc(-c2ccc3[nH]ncc3c2)s1)Cc1cccc(C(F)(F)F)c1 | 25 nM | 117 nM | – | – |
| Cc1n[nH]c2ccc(-c3nnc(NC[C@@H](N)Cc4ccc(F)c(F)c4)s3)cc12 | 14 nM | 27 nM | 19 nM | – |
